# Assay results published in PubChem BioAssay.
# Calls of active or inactive are those of the source.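 Rule for the calls, unless noted: active = Her2 level under about 52% in both replicate screens, with viability over 70% of control (limit read from the data); inconclusive = Her2 under the limit in one screen only, or viability under 70%; inactive = Her2 level above the set limit.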
# Assays:
# [1] = Her2 expression decrease, cell viability multiplex – SKBR3 breast tumor cells, AlphaScreen, ATP viability, primary screen (AID 461); details: SKBR3 Her2 protein level, 18-24 h, measured here: SKBR3 viability, ATP luminescence, at 10 µM;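 for Her2 level: lower value means less Her2 protein in the cells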;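 for viability: percent of carrier control wells set as 100% viability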
# [2] = biological target: Receptor tyrosine-protein kinase erbB-2 (Homo sapiens) (UniProt P04626); assay: as above; details: 18-24 h, at 10 µM, stronger effect = lower value
# [3] = reduced viability of SK-BR-3 breast cancer cells – cell-based, 24 h, human, pilot screen (AID 572;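 active = viability at or below 10% of carrier control in both of two separate runs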;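 note: compound exposure lasted between 18 and 24 h rather than exactly 24 h; 100% = carrier-treated control wells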); details: SK-BR-3 viability, CellTiter-Glo luminescence, at 10 µM, stronger effect = lower value
# [4] = HUVEC growth inhibition – cell-based, human, primary screen (AID 575;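 active = viability at or below 30% in both replicate assays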;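 note: 100% = median of untreated cell wells with 0.1% DMSO on each plate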); details: HUVEC proliferation, CellTiter-Glo luminescence, 72 h; at 10 µM; stronger effect = lower value
# How it was run: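 System – primary HUVEC, no more than 12 passages · Medium – Low-serum (2% FBS) EBM, supplemented · Times – 72 h exposure, 37 °C, 5% CO2, 30 min RT equilibration · Measured by – luminescent ATP assay · Read-out – % viability relative to median vehicle-well signal on each plate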
# [5] = H69AR cell proliferation blockers – human, duplicate replicates, primary screen (AID 580;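 active = viability at or under a set limit in both replicates, limit being median viability minus 3 SD, cut at about 48% in these data, passing the limit was not always enough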;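 note: 100% = mean luminescence of untreated wells and 0% = no signal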); details: H69AR lung tumor cells viability, ATP luminescence, 72 h; at 10 µM; stronger effect = lower value
# [6] = MRP1 drug-resistance reversers in H69AR cells – cell-based, doxorubicin co-treatment, pilot screen (AID 601;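 active = viability loss from added drug above about 55%, and viability with drug at most 40%, in both replicates, limit read from the data, passing the limit was not always enough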); details: CellTiter-Glo, 72 h, at 10 µM; for differential viability (reversal): stronger effect = higher value
# [7] = yeast transport mutant growth inhibition pilot in 384-well plates, post-Golgi transport modulator project (AID 636; in the data active = inhibition above about 31%); details: absorbance 615 nm, about 18 h, stronger effect = higher value
# [8] = growth suppression of yeast trafficking mutant, preliminary HTS, modulators of trafficking downstream of Golgi apparatus project, 1536-format plate, OD 615 nm (AID 637; in the data active = inhibition above about 30%); details: yeast transport mutant growth, absorbance 615 nm, 18 h; stronger effect = higher value
# [9] = H69AR cells + 2 uM doxorubicin, measured here: viability with 2 uM doxorubicin, stronger effect = lower value
# [10] = H69AR cells, compound alone cytotoxicity
# Sequence of Receptor tyrosine-protein kinase erbB-2 (Homo sapiens) (P04626 whole entry, looked up): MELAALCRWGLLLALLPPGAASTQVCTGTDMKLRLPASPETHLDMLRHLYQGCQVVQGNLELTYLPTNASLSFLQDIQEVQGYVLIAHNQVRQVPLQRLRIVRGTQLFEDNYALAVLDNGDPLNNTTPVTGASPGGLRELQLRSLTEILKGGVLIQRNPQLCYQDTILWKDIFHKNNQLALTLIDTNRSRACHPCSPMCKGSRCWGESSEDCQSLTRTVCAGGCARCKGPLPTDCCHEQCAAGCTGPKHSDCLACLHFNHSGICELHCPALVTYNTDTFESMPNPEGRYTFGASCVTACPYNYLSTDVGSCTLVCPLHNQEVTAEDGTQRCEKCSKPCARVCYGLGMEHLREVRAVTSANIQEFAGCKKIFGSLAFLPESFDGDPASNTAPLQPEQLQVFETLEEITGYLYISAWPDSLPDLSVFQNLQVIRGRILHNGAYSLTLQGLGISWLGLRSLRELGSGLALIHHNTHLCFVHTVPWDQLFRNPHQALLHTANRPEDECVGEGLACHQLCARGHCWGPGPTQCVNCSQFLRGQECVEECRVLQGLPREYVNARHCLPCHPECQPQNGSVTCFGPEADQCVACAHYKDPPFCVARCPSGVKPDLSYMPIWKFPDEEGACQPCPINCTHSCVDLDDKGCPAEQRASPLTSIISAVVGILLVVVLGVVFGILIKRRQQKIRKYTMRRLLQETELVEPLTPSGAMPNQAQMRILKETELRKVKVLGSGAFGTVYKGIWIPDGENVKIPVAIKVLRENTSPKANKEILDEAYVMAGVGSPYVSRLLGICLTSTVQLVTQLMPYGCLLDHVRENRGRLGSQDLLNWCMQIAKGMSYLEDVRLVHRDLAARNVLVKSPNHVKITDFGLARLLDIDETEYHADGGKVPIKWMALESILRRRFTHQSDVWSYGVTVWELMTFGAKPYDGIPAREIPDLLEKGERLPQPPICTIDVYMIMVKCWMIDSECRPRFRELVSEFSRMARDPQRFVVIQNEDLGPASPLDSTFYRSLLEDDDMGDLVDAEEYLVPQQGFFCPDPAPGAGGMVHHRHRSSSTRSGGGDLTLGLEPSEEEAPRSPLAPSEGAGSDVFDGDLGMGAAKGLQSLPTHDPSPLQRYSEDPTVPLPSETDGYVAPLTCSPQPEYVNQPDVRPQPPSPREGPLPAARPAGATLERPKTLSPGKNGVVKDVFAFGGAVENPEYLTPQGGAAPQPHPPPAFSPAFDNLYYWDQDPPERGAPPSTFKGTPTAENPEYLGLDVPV
Compound,viability [1],Her2 level [2],viability [3],viability [4],viability [5],differential viability (reversal) ([6]; H69AR cells + 2 uM doxorubicin),"viability [6, 9]","viability [6, 10]",inhibition [7],inhibition [8]
O=C(NCc1cccnc1)c1ccccn1,102%,108% (inactive),102% (inactive),103% (inactive),110% (inactive),16.2% (inactive),93.9%,110%,-4.8% (inactive),-3.65% (inactive)
COc1cccc(NC(=O)Nc2cccs2)c1,93%,79% (inactive),93% (inactive),75% (inactive),79.5% (inactive),1.41% (inactive),78.1%,79.5%,-6.53% (inactive),-2.3% (inactive)
O=C(CC1CCS(=O)(=O)C1)Nc1ccc[nH]c1=O (stereo not given),102%,82.5% (inactive),102% (inactive),88.1% (inactive),106% (inactive),14.1% (inactive),92.3%,106%,-4.74% (inactive),-8% (inactive)
Cc1ccc(NC(=O)C2CCCN(S(=O)(=O)c3cnc[nH]3)C2)cc1C (stereo not given),95%,110% (inactive),95% (inactive),102% (inactive),100% (inactive),5.56% (inactive),94.6%,100%,-5.6% (inactive),-2.3% (inactive)
OCCNCC(O)Cn1ccc2ccccc21 (stereo not given),118%,94.5% (inactive),118% (inactive),107% (inactive),88.6% (inactive),0.01% (inactive),88.6%,88.6%,-3.77% (inactive),-0.16% (inactive)
O=C(NCc1ccco1)C1CC(=O)N(c2ccc(F)cc2)C1 (stereo not given),96.5%,97% (inactive),96.5% (inactive),108% (inactive),108% (inactive),16% (inactive),91.5%,108%,-0.93% (inactive),-1.61% (inactive)
O=C(COc1ccccc1)Nc1ccc(-c2nnc(-c3ccco3)o2)cc1,128%,108% (inactive),128% (inactive),102% (inactive),95.5% (inactive),8.73% (inactive),86.8%,95.5%,-6.97% (inactive),-1.15% (inactive)
CC(=O)c1ccc(OCC(O)CN2CC(C)OC(C)C2)cc1 (stereo not given),108%,80.5% (inactive),108% (inactive),99.7% (inactive),105% (inactive),14% (inactive),91.3%,105%,-5.19% (inactive),4.13% (inactive)
O=C(Nc1ccc2c(c1)OCCO2)C1CCCN1S(=O)(=O)c1cccc2cccnc12 (stereo not given),92%,100% (inactive),92% (inactive),100% (inactive),96.8% (inactive),14.4% (inactive),82.3%,96.8%,-1.33% (inactive),-0.98% (inactive)
O=C(Nc1nccs1)c1ccc(COc2ccccc2Br)o1,118%,91.5% (inactive),118% (inactive),50.3% (inactive),80.9% (inactive),-2.83% (inactive),83.7%,80.9%,-2.27% (inactive),-7.26% (inactive)
CCOC(=O)C1CCN(C(=O)c2ccc(OC)cc2OC)CC1,102%,112% (inactive),102% (inactive),110% (inactive),106% (inactive),5.9% (inactive),100%,106%,-6.13% (inactive),6.13% (inactive)
CNS(=O)(=O)c1cccc(C(=O)OCC(=O)c2cc(C)n(-c3ccc4c(c3)OCO4)c2C)c1,85.5%,92% (inactive),85.5% (inactive),65.6% (inactive),88.4% (inactive),2.79% (inactive),85.6%,88.4%,-4.42% (inactive),2% (inactive)
COc1cc(NS(=O)(=O)N2CCCC2)cc(OC)c1OC,83.5%,95.5% (inactive),83.5% (inactive),94.8% (inactive),92.2% (inactive),8.42% (inactive),83.8%,92.2%,-7.57% (inactive),-2.95% (inactive)
Cc1n[nH]c(C)c1S(=O)(=O)N1CCN(c2ccccn2)CC1,99.5%,108% (inactive),99.5% (inactive),111% (inactive),103% (inactive),3.44% (inactive),99.8%,103%,-0.26% (inactive),-4.29% (inactive)
CS(=O)(=O)c1ccc2nc(NC(=O)c3cccs3)sc2c1,99%,74.5% (inactive),99% (inactive),64% (inactive),45% (active),-6.37% (inactive),51.4%,45%,-6.76% (inactive),2.95% (inactive)
CCN(c1ccc(OC)cc1)S(=O)(=O)c1ccc2c(c1)CCN2C(=O)CCC(=O)O,115%,97.5% (inactive),115% (inactive),88.9% (inactive),92.4% (inactive),2.4% (inactive),90%,92.4%,-3.55% (inactive),-2.06% (inactive)
CC(C)=CCCC(C)N(C=O)C(C)CCC=C(C)C (stereo not given),84.5%,94% (inactive),84.5% (inactive),76.3% (inactive),87.8% (inactive),7.05% (inactive),80.7%,87.8%,-0.68% (inactive),-2.7% (inactive)
COc1ccc2nc(N3CCC(C)CC3)c(C#N)cc2c1,108%,101% (inactive),108% (inactive),86.6% (inactive),26.8% (active),3.77% (inactive),23%,26.8%,-5.33% (inactive),2.62% (inactive)
CN(C(=O)c1ccccc1Cl)c1ccccc1,93.5%,83.5% (inactive),93.5% (inactive),92.8% (inactive),106% (inactive),23.6% (inactive),82%,106%,-8.63% (inactive),0.95% (inactive)
C[C@H](NC(=O)Nc1ccccc1F)C(=O)O,100%,96% (inactive),100% (inactive),101% (inactive),100% (inactive),-14.3% (inactive),115%,100%,-3.42% (inactive),4.43% (inactive)
CCC(=O)N1CCN=C1SCc1ccc(Cl)cc1,90%,93.5% (inactive),90% (inactive),77.3% (inactive),95.1% (inactive),10.8% (inactive),84.3%,95.1%,1.04% (inactive),31.5% (active)
Cc1cc(C)n(CC2CC(=O)N(c3ccc(Cl)c(Cl)c3)C2=O)n1 (stereo not given),112%,96.5% (inactive),112% (inactive),89.9% (inactive),104% (inactive),10.4% (inactive),93.4%,104%,-4.79% (inactive),-9.05% (inactive)
O=C(Nc1ccccc1)c1ccc(NCC2CCCO2)c(S(=O)(=O)N2CCOCC2)c1 (stereo not given),87%,95% (inactive),87% (inactive),102% (inactive),90% (inactive),4.29% (inactive),85.7%,90%,-3.16% (inactive),-5.87% (inactive)
Fc1ccccc1-c1nc(NCCCN2CCOCC2)c2ccccc2n1,94%,107% (inactive),94% (inactive),85.6% (inactive),72.2% (inactive),-7.69% (inactive),79.9%,72.2%,-0.68% (inactive),9.21% (inactive)
CCCCNC(=O)c1nc2ncc(Br)cn2n1,108%,75% (inactive),108% (inactive),100% (inactive),85.4% (inactive),-5.97% (inactive),91.4%,85.4%,-3.51% (inactive),-2.3% (inactive)
CC(C)(C)NCc1cc2ccccc2[nH]c1=O,90%,74.5% (inactive),90% (inactive),99.1% (inactive),93.2% (inactive),9.9% (inactive),83.3%,93.2%,-9.05% (inactive),-2.5% (inactive)
CCOC(=O)c1c(N)sn(-c2ccccc2)c1=S,87%,108% (inactive),87% (inactive),101% (inactive),85.3% (inactive),-5.28% (inactive),90.6%,85.3%,-0.9% (inactive),2.17% (inactive)
CCOC(=O)C(NC(=O)C1CCCN1C(=O)OCc1ccccc1)C(=O)OCC (stereo not given),104%,94.5% (inactive),104% (inactive),98.2% (inactive),99.8% (inactive),3.49% (inactive),96.3%,99.8%,-1.58% (inactive),-1.77% (inactive)
